# From ChEMBL document CHEMBL2434847, “Design, synthesis, and structure-activity relationships of novel 6,7-disubstituted-4-phenoxyquinoline derivatives as potential antitumor agents” (Eur J Med Chem, 2013)
# pIC50: −log10 of the molar value.
# Experiments:
# [1] = target: T1, Receptor-type tyrosine-protein kinase FLT3 (Homo sapiens, UniProt P36888); assay: Inhibition of FLT3 (unknown origin) using poly (Glu, Tyr) (4:1) as substrate after 30 mins by spectrophotometric analysis
# T1 sequence (P36888 whole entry): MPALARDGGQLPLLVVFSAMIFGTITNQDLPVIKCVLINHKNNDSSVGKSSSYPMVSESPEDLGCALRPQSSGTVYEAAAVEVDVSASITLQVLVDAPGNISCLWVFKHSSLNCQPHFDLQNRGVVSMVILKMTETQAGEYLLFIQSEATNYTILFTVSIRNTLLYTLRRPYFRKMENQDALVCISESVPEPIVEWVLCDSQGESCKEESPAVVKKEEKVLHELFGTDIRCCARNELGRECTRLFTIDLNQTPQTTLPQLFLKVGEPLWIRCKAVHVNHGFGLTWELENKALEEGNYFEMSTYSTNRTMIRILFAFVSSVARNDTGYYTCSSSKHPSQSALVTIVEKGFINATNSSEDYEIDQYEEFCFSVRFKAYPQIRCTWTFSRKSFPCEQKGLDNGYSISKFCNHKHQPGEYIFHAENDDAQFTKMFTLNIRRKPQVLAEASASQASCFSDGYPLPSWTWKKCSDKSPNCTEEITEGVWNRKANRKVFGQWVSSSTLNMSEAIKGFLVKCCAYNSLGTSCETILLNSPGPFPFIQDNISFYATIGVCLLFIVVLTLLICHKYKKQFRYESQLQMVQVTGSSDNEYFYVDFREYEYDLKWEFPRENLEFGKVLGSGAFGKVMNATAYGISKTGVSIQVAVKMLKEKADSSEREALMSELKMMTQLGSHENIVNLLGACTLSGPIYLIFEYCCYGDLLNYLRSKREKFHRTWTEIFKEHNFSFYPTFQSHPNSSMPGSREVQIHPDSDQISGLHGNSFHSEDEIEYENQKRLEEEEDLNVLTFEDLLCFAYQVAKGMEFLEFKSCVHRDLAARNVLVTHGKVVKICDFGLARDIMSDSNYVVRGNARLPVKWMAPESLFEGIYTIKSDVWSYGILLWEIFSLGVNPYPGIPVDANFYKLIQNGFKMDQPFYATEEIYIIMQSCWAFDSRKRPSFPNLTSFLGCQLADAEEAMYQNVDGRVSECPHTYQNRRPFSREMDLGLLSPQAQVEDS
# HT-29 [2] = assay: Ratio of foretinib IC50 to compound IC50 for human HT-29 cells; assay type: functional
# A549 = assay: Cytotoxicity against human A549 cells after 72 hrs by MTT assay; assay type: functional, cell-based; details: A549, 72 h
# In short: (§1)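 Cells grown in MEM with 10% FBS; about 4 × 10³ cells per well, preincubated 24 h at 37 °C in 5% CO₂, then exposed to compound for 72 h. Each line tested three times; IC50 is mean of three determinations.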
# [3] = target: Platelet-derived growth factor receptor beta (Homo sapiens, UniProt P09619); assay: Inhibition of PDGFRbeta (unknown origin) using poly (Glu, Tyr) (4:1) as substrate after 30 mins by spectrophotometric analysis
# [4] = Cytotoxicity against human U87MG cells after 72 hrs by MTT assay; assay type: functional, cell-based, U-87MG ATCC; details: U-87 MG; in short: as §1
# [5] = target: Epidermal growth factor receptor (Homo sapiens, UniProt P00533); assay: Inhibition of EGFR (unknown origin) using poly (Glu, Tyr) (4:1) as substrate after 30 mins by spectrophotometric analysis
# [6] = target: Vascular endothelial growth factor receptor 2 (Homo sapiens, UniProt P35968); assay: Inhibition of VEGFR2 (unknown origin) using poly (Glu, Tyr) (4:1) as substrate after 30 mins by spectrophotometric analysis
# [7] = target: Hepatocyte growth factor receptor (Homo sapiens, UniProt P08581); assay: Inhibition of c-MET (unknown origin) using poly (Glu, Tyr) (4:1) as substrate after 30 mins by spectrophotometric analysis
# [8] = Ratio of foretinib IC50 to compound IC50 for human H460 cells; assay type: functional
# U-87 MG = assay: Ratio of foretinib IC50 to compound IC50 for human U87MG cells; assay type: functional, U-87MG ATCC
# HT-29 [9] = assay: Cytotoxicity against human HT-29 cells after 72 hrs by MTT assay; details: HT-29, 72 h
# MKN-45 = assay: Cytotoxicity against human MKN45 cells after 72 hrs by MTT assay; details: MKN-45, 72 h
# [10] = Cytotoxicity against human H460 cells after 72 hrs by MTT assay; details: NCI-H460, 72 h
# [11] = target: Mast/stem cell growth factor receptor Kit (Homo sapiens, UniProt P10721); assay: Inhibition of c-KIT (unknown origin) using poly (Glu, Tyr) (4:1) as substrate after 30 mins by spectrophotometric analysis
# Chain of Mast/stem cell growth factor receptor Kit (P10721 whole entry): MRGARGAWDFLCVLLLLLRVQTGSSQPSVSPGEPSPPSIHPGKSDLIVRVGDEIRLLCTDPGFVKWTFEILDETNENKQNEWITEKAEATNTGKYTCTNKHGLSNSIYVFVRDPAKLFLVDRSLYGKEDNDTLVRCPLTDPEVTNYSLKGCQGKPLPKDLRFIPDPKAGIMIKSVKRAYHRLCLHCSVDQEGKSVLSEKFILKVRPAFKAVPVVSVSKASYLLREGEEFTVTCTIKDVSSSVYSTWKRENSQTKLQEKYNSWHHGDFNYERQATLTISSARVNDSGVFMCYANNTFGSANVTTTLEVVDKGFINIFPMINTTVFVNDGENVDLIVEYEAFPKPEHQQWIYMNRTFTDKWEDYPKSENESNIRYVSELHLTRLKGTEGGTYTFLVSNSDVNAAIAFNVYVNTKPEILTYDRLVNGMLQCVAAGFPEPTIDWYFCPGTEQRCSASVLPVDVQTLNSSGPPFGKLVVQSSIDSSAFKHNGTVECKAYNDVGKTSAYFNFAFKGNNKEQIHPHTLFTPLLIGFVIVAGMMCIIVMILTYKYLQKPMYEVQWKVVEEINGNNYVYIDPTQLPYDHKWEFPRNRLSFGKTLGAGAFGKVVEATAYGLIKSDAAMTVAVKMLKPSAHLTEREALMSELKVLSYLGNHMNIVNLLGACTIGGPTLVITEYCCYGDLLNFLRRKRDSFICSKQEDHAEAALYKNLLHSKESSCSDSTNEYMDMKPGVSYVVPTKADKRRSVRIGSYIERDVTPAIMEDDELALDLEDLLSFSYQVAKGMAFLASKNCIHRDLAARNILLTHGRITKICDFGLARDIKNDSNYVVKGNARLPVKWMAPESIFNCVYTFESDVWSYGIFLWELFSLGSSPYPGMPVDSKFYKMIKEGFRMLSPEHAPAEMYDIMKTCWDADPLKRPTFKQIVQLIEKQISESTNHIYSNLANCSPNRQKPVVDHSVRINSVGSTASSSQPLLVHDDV
# Chain of Hepatocyte growth factor receptor (P08581 whole entry): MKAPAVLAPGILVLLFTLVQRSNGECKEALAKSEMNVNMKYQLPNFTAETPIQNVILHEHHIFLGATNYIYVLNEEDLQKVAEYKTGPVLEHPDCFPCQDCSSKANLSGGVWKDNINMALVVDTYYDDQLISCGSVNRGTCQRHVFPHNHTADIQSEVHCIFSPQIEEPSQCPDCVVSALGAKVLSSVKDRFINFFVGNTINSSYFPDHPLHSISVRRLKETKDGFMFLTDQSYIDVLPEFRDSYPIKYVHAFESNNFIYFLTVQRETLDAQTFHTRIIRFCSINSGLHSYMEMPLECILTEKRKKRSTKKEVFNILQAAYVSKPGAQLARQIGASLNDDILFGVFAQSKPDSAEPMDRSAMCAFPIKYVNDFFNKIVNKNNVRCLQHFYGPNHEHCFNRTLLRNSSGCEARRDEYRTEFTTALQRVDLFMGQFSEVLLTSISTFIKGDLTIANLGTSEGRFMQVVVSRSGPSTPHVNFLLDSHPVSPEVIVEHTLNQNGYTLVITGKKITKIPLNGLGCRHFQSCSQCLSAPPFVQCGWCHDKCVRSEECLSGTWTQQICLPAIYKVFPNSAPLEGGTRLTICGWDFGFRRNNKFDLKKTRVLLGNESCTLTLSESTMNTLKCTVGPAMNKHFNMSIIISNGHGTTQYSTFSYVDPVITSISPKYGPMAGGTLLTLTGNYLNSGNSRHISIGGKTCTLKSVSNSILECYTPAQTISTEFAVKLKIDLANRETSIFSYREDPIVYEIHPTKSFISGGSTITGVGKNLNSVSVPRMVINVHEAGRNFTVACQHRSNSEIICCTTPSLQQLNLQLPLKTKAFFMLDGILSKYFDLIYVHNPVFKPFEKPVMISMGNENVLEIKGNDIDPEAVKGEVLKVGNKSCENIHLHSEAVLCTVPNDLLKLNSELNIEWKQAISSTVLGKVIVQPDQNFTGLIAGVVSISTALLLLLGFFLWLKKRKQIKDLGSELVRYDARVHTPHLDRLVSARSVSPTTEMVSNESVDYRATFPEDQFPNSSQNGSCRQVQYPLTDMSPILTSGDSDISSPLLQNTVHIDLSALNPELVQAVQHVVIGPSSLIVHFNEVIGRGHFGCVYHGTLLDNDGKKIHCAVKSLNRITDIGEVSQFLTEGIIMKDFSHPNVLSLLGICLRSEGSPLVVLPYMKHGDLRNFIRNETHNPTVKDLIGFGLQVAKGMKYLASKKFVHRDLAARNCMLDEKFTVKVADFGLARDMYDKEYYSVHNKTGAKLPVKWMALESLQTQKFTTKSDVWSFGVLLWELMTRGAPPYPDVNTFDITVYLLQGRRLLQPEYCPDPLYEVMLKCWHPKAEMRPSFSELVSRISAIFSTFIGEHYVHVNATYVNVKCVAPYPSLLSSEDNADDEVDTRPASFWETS
# Chain of Epidermal growth factor receptor (P00533 whole entry): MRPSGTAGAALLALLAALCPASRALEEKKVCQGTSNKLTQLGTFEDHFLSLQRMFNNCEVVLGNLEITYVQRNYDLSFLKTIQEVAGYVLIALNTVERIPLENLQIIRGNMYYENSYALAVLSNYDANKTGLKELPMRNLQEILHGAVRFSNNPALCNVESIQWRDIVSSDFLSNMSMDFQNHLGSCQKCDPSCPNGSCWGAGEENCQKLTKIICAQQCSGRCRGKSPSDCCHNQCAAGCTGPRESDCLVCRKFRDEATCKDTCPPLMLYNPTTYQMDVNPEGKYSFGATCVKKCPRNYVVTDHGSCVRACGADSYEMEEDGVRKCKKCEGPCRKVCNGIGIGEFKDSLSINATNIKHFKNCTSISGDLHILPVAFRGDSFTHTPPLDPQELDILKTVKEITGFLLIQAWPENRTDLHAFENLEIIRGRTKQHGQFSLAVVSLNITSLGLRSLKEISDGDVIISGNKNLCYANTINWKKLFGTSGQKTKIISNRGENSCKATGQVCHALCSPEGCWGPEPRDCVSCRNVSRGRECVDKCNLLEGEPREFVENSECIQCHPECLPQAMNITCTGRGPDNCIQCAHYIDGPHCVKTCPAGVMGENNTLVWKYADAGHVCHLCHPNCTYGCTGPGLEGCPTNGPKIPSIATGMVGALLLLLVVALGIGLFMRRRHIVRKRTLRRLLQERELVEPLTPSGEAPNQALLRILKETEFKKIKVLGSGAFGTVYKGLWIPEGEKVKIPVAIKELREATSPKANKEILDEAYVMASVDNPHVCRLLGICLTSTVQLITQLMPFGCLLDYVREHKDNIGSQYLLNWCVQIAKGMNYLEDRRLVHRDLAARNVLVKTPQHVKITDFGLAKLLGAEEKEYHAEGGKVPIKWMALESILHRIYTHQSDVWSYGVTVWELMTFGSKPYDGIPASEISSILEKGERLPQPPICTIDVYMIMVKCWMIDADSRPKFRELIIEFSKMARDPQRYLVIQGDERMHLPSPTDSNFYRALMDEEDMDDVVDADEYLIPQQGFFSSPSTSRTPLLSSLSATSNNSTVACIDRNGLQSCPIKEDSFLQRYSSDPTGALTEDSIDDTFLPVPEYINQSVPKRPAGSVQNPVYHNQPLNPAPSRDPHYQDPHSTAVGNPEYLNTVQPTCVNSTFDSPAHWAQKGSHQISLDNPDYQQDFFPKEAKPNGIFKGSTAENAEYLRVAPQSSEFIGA
# Chain of Platelet-derived growth factor receptor beta (P09619 whole entry): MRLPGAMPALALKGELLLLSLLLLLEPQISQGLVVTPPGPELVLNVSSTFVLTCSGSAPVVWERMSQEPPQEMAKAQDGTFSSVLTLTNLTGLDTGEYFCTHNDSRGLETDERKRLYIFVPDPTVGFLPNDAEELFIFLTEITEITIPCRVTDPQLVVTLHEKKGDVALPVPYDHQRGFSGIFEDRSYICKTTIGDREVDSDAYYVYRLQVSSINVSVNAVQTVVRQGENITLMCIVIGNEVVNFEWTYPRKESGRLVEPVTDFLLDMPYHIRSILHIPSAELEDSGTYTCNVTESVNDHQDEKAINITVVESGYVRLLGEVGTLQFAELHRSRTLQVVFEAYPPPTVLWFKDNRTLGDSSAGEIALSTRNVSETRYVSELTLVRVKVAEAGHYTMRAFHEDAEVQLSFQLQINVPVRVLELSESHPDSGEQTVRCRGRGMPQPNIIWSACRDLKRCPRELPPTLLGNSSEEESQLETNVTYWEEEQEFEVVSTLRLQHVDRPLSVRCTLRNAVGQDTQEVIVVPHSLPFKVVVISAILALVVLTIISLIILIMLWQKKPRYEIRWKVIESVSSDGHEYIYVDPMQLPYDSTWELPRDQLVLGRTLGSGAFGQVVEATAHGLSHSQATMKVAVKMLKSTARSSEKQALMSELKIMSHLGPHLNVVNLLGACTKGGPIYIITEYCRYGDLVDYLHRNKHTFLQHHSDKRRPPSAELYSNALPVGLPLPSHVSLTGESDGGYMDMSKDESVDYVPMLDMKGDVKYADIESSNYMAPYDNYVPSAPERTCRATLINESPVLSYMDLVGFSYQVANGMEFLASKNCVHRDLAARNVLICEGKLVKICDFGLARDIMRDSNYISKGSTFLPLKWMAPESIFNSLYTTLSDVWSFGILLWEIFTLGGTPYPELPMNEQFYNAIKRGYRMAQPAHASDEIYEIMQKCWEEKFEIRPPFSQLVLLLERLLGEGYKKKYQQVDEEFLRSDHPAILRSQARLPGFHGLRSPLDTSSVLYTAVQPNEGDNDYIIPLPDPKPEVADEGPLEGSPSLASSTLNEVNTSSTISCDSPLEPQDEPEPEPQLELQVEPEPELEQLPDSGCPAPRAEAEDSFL
smiles,measurement,setting,value
COc1cc2c(Oc3ccc(NC(=O)c4cc(-c5ccc(C)cc5)ccn4)cc3F)ccnc2cc1OCCCN1CCN(C)CC1,pIC50,[1],8.97
same,Ratio IC50,HT-29 [2],7.3
same,pIC50,A549,7.00
same,pIC50,[3],8.85
same,pIC50,[4],6.09
same,pIC50,[5],7.05
same,pIC50,[6],6.27
same,pIC50,[7],8.86
same,Ratio IC50,[8],5.8
same,Ratio IC50,U-87 MG,1.2
same,pIC50,HT-29 [9],7.59
same,pIC50,MKN-45,7.14
same,pIC50,[10],7.43
same,pIC50,[11],6.35
